Results collected from several papers.
Compare with care: the assays were run in different laboratories.
HDAC2: Histone deacetylase 2 (HDAC2, Homo sapiens, UniProt Q92769)
PDE5A: cGMP-specific 3',5'-cyclic phosphodiesterase (PDE5A, Homo sapiens, UniProt O76074)
AURKB: Aurora kinase B (AURKB, Homo sapiens, UniProt Q96GD4)
KDM1A: Lysine-specific histone demethylase 1A (KDM1A, Homo sapiens, UniProt O60341)
MEP1A: Meprin A subunit alpha (MEP1A, Homo sapiens, UniProt Q16819)
PFF0160c: Dihydroorotate dehydrogenase (quinone), mitochondrial (PFF0160c, Plasmodium falciparum, UniProt Q08210)
PPO3: PPO3 (Agaricus bisporus, UniProt C7FF04)
BMX: Cytoplasmic tyrosine-protein kinase BMX (BMX, Homo sapiens, UniProt P51813)

`CCC(=O)CCCCC[C@@H]1NC(=O)[C@H](C)N(C)C(=O)C[C@H](CC(C)C)NC(=O)[C@H](Cc2c[nH]c3ccccc23)NC1=O` gave an IC50 of 0.04 µM (HDAC2; enzyme activity, inhibitor).
For `COc1ccc(C2=NN(C3CCCCCC3)C(=O)[C@@H]3CC=CC[C@H]23)cc1-c1ccc(C(N)=O)cc1` (relative stereo), the IC50 was over 10 µM (PDE5A; enzyme activity, inhibitor).
For `Cc1cnc(-c2ccc(-c3ccc(NC(=O)Nc4c(F)cc(F)cc4F)cc3F)c3c2C(=O)NC3)[nH]1`, the IC50 was 0.0037 µM (AURKB; enzyme activity, inhibitor).
`C#CCSc1nc(Sc2nnnn2-c2ccccc2)c2nnn(Cc3cccc(Cl)c3)c2n1` has an IC50 of 0.074 µM (KDM1A; enzyme activity, inhibitor, fluorescence).
`CCCS(=O)(=O)Nc1ccc(F)c(C(=O)c2c[nH]c3ncc(Cl)cc23)c1F` has an IC50 of 0.022 µM (Serine/threonine-protein kinase A-Raf (ARAF, Homo sapiens, UniProt P10398); enzyme activity, inhibitor; lysate).
The IC50 of `CCCCC[C@H](O)/C=C/[C@H]1[C@@H]2CO[C@@H](C2)[C@@H]1C/C=C\CCCC(=O)O` is reported as 0.013 µM (Thromboxane A2 receptor (TBXA2R, Homo sapiens, UniProt P21731); ligand displacement, radioligand).
With `CN(C)C/C=C/C(=O)Nc1cccc(C(=O)Nc2ccc(Nc3nccc(-c4cccnc4)n3)cc2)c1` the IC50 was 0.185 µM (Serine/threonine-protein kinase Nek3 (NEK3, Homo sapiens, UniProt P51956); enzyme activity, inhibitor, radiometric).
`O=C(CCN(Cc1ccc2c(c1)OCO2)Cc1ccc(Cl)cc1F)NO` gave an IC50 of 0.186 µM (MEP1A; enzyme activity, inhibitor).
`CCCON(Cc1ccc(C(=O)NO)cc1)C(=O)Nc1ccc(N(C)C)cc1` has an IC50 of 1.14 µM (HDAC2; enzyme activity, inhibitor, fluorescence).
`CN(CCCCNC(=O)c1cc2ccccc2[nH]1)[C@@H]1Cc2cccc3[nH]c(=O)n(c23)C1` has an IC50 of 1.94 µM (5-hydroxytryptamine receptor 2A (HTR2A, Homo sapiens, UniProt P28223); ligand displacement, radioligand).
`COc1ccc([C@@H]2c3[nH]c4ccccc4c3C[C@H]3C(=O)N(C(C)(C)C)C(=O)N23)cc1OC` has an IC50 of 6.21 µM (PDE5A; enzyme activity, inhibitor, FP).
`N#CC(C(=O)c1ccc(Cl)cc1Cl)=C1NC(=O)c2ccc(OCc3ccc4c(c3)OCO4)cc2N1` has an IC50 of 130 µM (Cytoplasmic dynein 1 heavy chain 1 (DYNC1H1, Homo sapiens, UniProt Q14204); ATPase activity, inhibitor).
For `CCCSc1nc(Sc2nncs2)c2nnn(CCO)c2n1`, the IC50 was 1.05 µM (KDM1A; enzyme activity, inhibitor, fluorescence).
For `COCCc1nc2nc(C)cc(Nc3cccc(Cl)c3)n2n1`, the IC50 was over 10 µM (PFF0160c; enzyme activity, inhibitor).
For `Cc1ccc(C(C)C)cc1NC(=O)COC(=O)c1cc(O)cc(O)c1`, the IC50 was 20.2 µM (PPO3; enzyme activity, inhibitor).
`COc1cc2c(cc1OC)-c1c/c(=N\c3c(C)cc(C)cc3C)n(C)c(=O)n1CC2` has an IC50 of 3.4 µM (PDE5A; enzyme activity, inhibitor, FP).
`Cc1cc(Nc2ccc(Cl)cc2)n2nc(OCCN)nc2n1` gave an IC50 of over 10 µM (PFF0160c; enzyme activity, inhibitor).
The IC50 of `O=C1[C@@H]2Cc3c([nH]c4ccccc34)[C@@H](c3cccnc3)N2C(=O)N1c1ccc(Cl)cc1` is reported as 1.25 µM (PDE5A; enzyme activity, inhibitor, FP).
`O=C(CCN(Cc1ccncc1)Cc1ccc(Cl)c(O)c1F)NO` gave an IC50 of 0.646 µM (MEP1A; enzyme activity, inhibitor).
With `Nc1cc(Nc2ccc(C(F)(F)F)cc2)n2ncnc2n1` the IC50 was 31 µM (PFF0160c; enzyme activity, inhibitor).
`C=CC(=O)Nc1cc(Nc2nccc(Nc3cc(Cl)c(F)cc3C(C)(C)O)n2)c(OC)cc1N1CC[C@@H](N(C)C)C1` has an IC50 of 2.29 µM (BMX; enzyme activity, inhibitor; with preincubation).
`Cc1ccc(NC(=O)c2ccc(C)c(C(F)(F)F)c2)cc1C#Cc1nn(C2CCC(O)CC2)c2ncnc(N)c12` (stereo not shown) has an IC50 of 0.021 µM (BMX; enzyme activity, inhibitor, radiometric).
The IC50 of `COCCOc1nc2nc(C)cc(Nc3ccc(Cl)cc3)n2n1` is reported as over 10 µM (PFF0160c; enzyme activity, inhibitor).
`COc1ccc(N=Nc2c(N)nc(N)nc2N)cc1` has an IC50 of 43.8 µM (PPO3; enzyme activity, inhibitor, absorbance).
With `CCN1C(=O)[C@H]2Cc3c([nH]c4ccccc34)[C@@H](c3ccc(OC)c(OC)c3)N2C1=O` the IC50 was 5.11 µM (PDE5A; enzyme activity, inhibitor, FP).
For `Cc1cc(Nc2ccc(Cl)cc2)n2[nH]c(=O)nc2n1`, the IC50 was over 10 µM (PFF0160c; enzyme activity, inhibitor).
The IC50 of `O=C(Nc1ccn(Cc2ccc(O)cc2C(F)(F)F)n1)c1c(F)cccc1F` is reported as over 10 µM (Transient receptor potential cation channel subfamily A member 1 (TRPA1, Homo sapiens, UniProt O75762); ion current, inhibitor).
For `CCOCc1nc(O)c(-c2nnc(Cc3ccc(Cl)cn3)o2)c(O)c1-c1c(OC)cccc1OC`, the IC50 was over 30 µM (Adenosine receptor A2a (ADORA2A, Homo sapiens, UniProt P29274); ligand displacement, radioligand).
`O=C(c1ccc2ccncc2c1)N1CCC2CC1CN2C(=O)c1n[nH]c(=O)c2ccccc12` (stereo not shown) gave an IC50 of 1.42 µM (Poly [ADP-ribose] polymerase 1 (PARP1, Homo sapiens, UniProt P09874); enzyme activity, inhibitor).
The IC50 of `Nc1nc(N)c(N=Nc2ccc([N+](=O)[O-])cc2)c(Cl)n1` is reported as 37.2 µM (PPO3; enzyme activity, inhibitor, absorbance).
`Cc1cnc(Nc2ccc(N3CCN(C)CC3)cc2)nc1Nc1cccc(S(=O)(=O)NC(C)(C)C)c1` gave an IC50 of 0.033 µM (AURKB; enzyme activity, inhibitor, mobility shift).
With `CCCC[C@H](NC(=O)[C@H](C)c1c(C)[nH]c2ccc(O)cc12)c1ncc(-c2cc3ccccc3nc2OC)[nH]1` the IC50 was 9.75 µM (Cannabinoid receptor 1 (CNR1, Homo sapiens, UniProt P21554); cell-free assay).
With `Cc1ccc(C(C)C)cc1NC(=O)COC(=O)c1cccc(O)c1` the IC50 was 11 µM (PPO3; enzyme activity, inhibitor).
For `CC(C)(C)N1C(=O)[C@H]2Cc3c([nH]c4ccccc34)[C@H](c3cccnc3)N2C1=O`, the IC50 was 4.75 µM (PDE5A; enzyme activity, inhibitor, FP).
With `Cc1cc(Nc2cccc(Cl)c2)n2nc(OCCN)nc2n1` the IC50 was over 10 µM (PFF0160c; enzyme activity, inhibitor).
`CC/C=C\C/C=C\C/C=C\C/C=C\C/C=C\CCCC(=O)O` gave an IC50 of over 100 µM (Deoxyribonuclease-1 (DNASE1, Bos taurus, UniProt P00639); enzyme activity, inhibitor).
The IC50 of `CCCCc1ccc(-c2ccc(-c3cc(C(=O)O)c4ccc(OC)cc4n3)o2)cc1` is reported as over 150 µM (Eukaryotic initiation factor 4A-I (EIF4A1, Homo sapiens, UniProt P60842); ATPase activity, inhibitor, absorbance).
`Cc1cc(Nc2cccc(Cl)c2)n2nc(CC(C)C)nc2n1` has an IC50 of over 10 µM (PFF0160c; enzyme activity, inhibitor).
With `Cc1ccc(C(C)C)cc1NC(=O)COC(=O)/C=C/c1ccc(O)cc1` the IC50 was 1.41 µM (PPO3; enzyme activity, inhibitor).
`CNCCOc1nc2nc(C)cc(Nc3ccc(Cl)cc3)n2n1` has an IC50 of over 10 µM (PFF0160c; enzyme activity, inhibitor).
With `CCN1CC(=O)N2[C@H](c3ccc(OC)c(OC)c3)c3[nH]c4ccccc4c3C[C@@H]2C1=O` the IC50 was 4.35 µM (PDE5A; enzyme activity, inhibitor, FP).
`Cc1cc(Nc2ccc(S(F)(F)(F)(F)F)cc2)n2nc(CC(C)C)nc2n1` gave an IC50 of over 10 µM (PFF0160c; enzyme activity, inhibitor).
`COC(=O)[C@H]1Cc2c([nH]c3ccccc23)[C@@H](c2ccc(OC)c(OC)c2)N1C(=O)CCl` has an IC50 of over 10 µM (PDE5A; enzyme activity, inhibitor, FP).
